Experimental data reported in ChEMBL document CHEMBL3272290, “Contragestational agents. 1. Steroidal O-aryloximes” (J Med Chem, 1977).

Test system: Rattus norvegicus
Assay: Antifertility activity in Wistar rat assessed as inhibition of preimplantive gestation by measuring resorptions at 2.5 mg/kg, po administered in days 9 to 12 of pregnancy measured on day 21
Assay type: functional
Design: scale not given: the % may be the effect or the level left
Summary of the method: (§1)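 Groups of five pregnant female Wistar-derived rats dosed orally on days 9–12 of pregnancy, in sesame oil at 0.5 mL per 200 g body weight. Read-out was the percentage of resorptions.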

Q: CC12CC[C@H]3[C@@H](CC[C@H]4C/C(=N/Oc5ccc([N+](=O)[O-])cc5)[C@H](Cl)C[C@@]43C)[C@@H]1CCC2=O (single isomer, unassigned) was tested. Which Activity did it give?
A: 100%

Q: Which Activity does the source give for CC(=O)O[C@H]1CC[C@H]2[C@@H]3CC[C@H]4C/C(=N/Oc5ccc([N+](=O)[O-])cc5)[C@H](Br)C[C@]4(C)[C@H]3CC[C@]12C here?
A: 100%

Q: How did the Activity turn out when C[C@]12CC/C(=N\Oc3ccc([N+](=O)[O-])cc3)C[C@@H]1CC[C@@H]1[C@@H]2CC[C@]2(C)[C@@H](O)CC[C@@H]12 was run?
A: 100%

Test system: Rattus norvegicus
Assay: Antifertility activity in Wistar rat assessed as inhibition of preimplantive gestation by measuring resorptions at 40 mg/kg, po administered in days 9 to 12 of pregnancy measured on day 21
Assay type: functional
Design: scale not given: the % may be the effect or the level left
Summary of the method: as §1

Q: For CC(=O)O[C@H]1CC[C@H]2[C@@H]3CC[C@H]4C/C(=N/Oc5ccccc5[N+](=O)[O-])CC[C@]4(C)[C@H]3CC[C@]12C, which Activity is on record?
A: 4%

Q: How did the Activity turn out when C[C@]12CC/C(=N\Oc3ccc([N+](=O)[O-])cc3[N+](=O)[O-])C[C@H]1CC[C@@H]1[C@@H]2CC[C@]2(C)[C@@H](O)CC[C@@H]12 was run?
A: 5.4%

Q: With C[C@]12CC/C(=N\Oc3ccc([N+](=O)[O-])cc3)C[C@@H]1CC[C@@H]1[C@@H]2CC[C@@]2(C)[C@H]1CCC21SCCS1 as the molecule, how does the Activity read?
A: 4%

Q: Which Activity does the source give for C[C@]1(O)CC[C@H]2[C@@H]3CC[C@H]4C/C(=N/Oc5ccc([N+](=O)[O-])cc5[N+](=O)[O-])CC[C@@H]4[C@H]3CC[C@@]21C here?
A: 9.5%

Q: C[C@]12CC/C(=N\Oc3ccc([N+](=O)[O-])cc3)C[C@@H]1CC[C@@H]1[C@@H]2CC[C@@]2(C)[C@H]1CC[C@]2(C)O was tested. Which Activity did it give?
A: 14.7%

Q: With C[C@]12CC[C@H]3[C@@H](CCC4=C/C(=N/Oc5ccccn5)CC[C@@]43C)[C@@H]1CC[C@@H]2O as the molecule, how does the Activity read?
A: 75.9%

Q: For C[C@]12CC[C@H]3[C@@H](CC[C@H]4C/C(=N/Oc5ccc([N+](=O)[O-])cc5[N+](=O)[O-])CC[C@@H]43)[C@@H]1CC[C@@H]2O, which Activity is on record?
A: 16.4%

Q: How did the Activity turn out when Cc1cc(O/N=C2\CC[C@@]3(C)[C@@H](CC[C@@H]4[C@@H]3CC[C@]3(C)[C@@H](O)CC[C@@H]43)C2)ccc1[N+](=O)[O-] was run?
A: 13.1%

Q: With C[C@]12CC/C(=N\OCc3ccc(Br)c(O)c3)C[C@@H]1CC[C@@H]1[C@@H]2CC[C@]2(C)[C@@H](O)CC[C@@H]12 as the molecule, how does the Activity read?
A: 8.8%

Q: For C#C[C@]1(O)CC[C@H]2[C@@H]3CCC4=C/C(=N/Oc5ccc([N+](=O)[O-])cc5)CC[C@@H]4[C@H]3CC[C@@]21C, which Activity is on record?
A: 25%

Q: CC(=O)O[C@H]1CC[C@H]2[C@@H]3CCC4C/C(=N/Oc5ccc([N+](=O)[O-])cc5)C=C[C@]4(C)[C@H]3CC[C@]12C (some centres undefined) was tested. Which Activity did it give?
A: 2%

Q: C#C[C@]1(O)CC[C@H]2[C@@H]3CC[C@H]4C/C(=N/Oc5ccc([N+](=O)[O-])cc5)CC[C@]4(C)[C@H]3CC[C@@]21C was tested. Which Activity did it give?
A: 76.9%

Q: C[C@]12CC/C(=N\Oc3ccccc3)C[C@H]1CC[C@@H]1[C@@H]2CC[C@]2(C)[C@@H](O)CC[C@@H]12 was tested. Which Activity did it give?
A: 11.9%

Q: Which Activity does the source give for C[C@]12CC[C@H]3[C@@H](CC[C@H]4C/C(=N/Oc5ccc([N+](=O)[O-])cc5)CC[C@@H]43)[C@@H]1CC[C@@H]2O here?
A: 9.8%

Q: C[C@]12CC/C(=N\Oc3ccccn3)C[C@@H]1CC[C@@H]1[C@@H]2CC[C@]2(C)[C@@H](O)CC[C@@H]12 was tested. Which Activity did it give?
A: 0%

Q: C[C@]12CC/C(=N\Oc3ccc([N+](=O)[O-])cc3)C[C@@H]1CC[C@@H]1[C@@H]2CC[C@]2(C)[C@@H](N)CC[C@@H]12 was tested. Which Activity did it give?
A: 2%

Q: For CC(=O)O[C@H]1CC[C@H]2[C@@H]3CC[C@H]4C/C(=N/Nc5ccc([N+](=O)[O-])cc5)CC[C@]4(C)[C@H]3CC[C@]12C, which Activity is on record?
A: 7.7%

Q: How did the Activity turn out when Cc1cc([N+](=O)[O-])ccc1O/N=C1\CC[C@@]2(C)[C@@H](CC[C@@H]3[C@@H]2CC[C@]2(C)[C@@H](O)CC[C@@H]32)C1 was run?
A: 5.7%

Q: With C[C@]12CC/C(=N\Oc3ccc(C(F)(F)F)cc3)C[C@@H]1CC[C@@H]1[C@@H]2CC[C@]2(C)[C@@H](O)CC[C@@H]12 as the molecule, how does the Activity read?
A: 4.8%

Q: How did the Activity turn out when C[C@]12CC[C@H]3[C@@H](CCC4=C/C(=N/Oc5ccc(C(F)(F)F)cc5)CC[C@@]43C)[C@@H]1CC[C@@H]2O was run?
A: 11.8%

Q: With C[C@]12CC/C(=N\OCc3ccccc3)C[C@@H]1CC[C@@H]1[C@@H]2CC[C@]2(C)[C@@H](O)CC[C@@H]12 as the molecule, how does the Activity read?
A: 13.3%

Q: Which Activity does the source give for C[C@@]12CCC[C@H]1[C@@H]1CC[C@H]3C/C(=N/Oc4ccc([N+](=O)[O-])cc4)CC[C@]3(C)[C@H]1CC2 here?
A: 0%

Q: C[C@]12CC/C(=N\Oc3ccc([N+](=O)[O-])cn3)C[C@@H]1CC[C@@H]1[C@@H]2CC[C@]2(C)[C@@H](O)CC[C@@H]12 was tested. Which Activity did it give?
A: 6%

Q: How did the Activity turn out when C[C@]12CC/C(=N\Oc3ccc([N+](=O)[O-])cc3)C[C@@H]1CC[C@@H]1[C@@H]2CC[C@]2(C)[C@@H](O[N+](=O)[O-])CC[C@@H]12 was run?
A: 30.8%

Q: For C[C@]12CC/C(=N\Oc3ccc([N+](=O)[O-])cc3)C[C@H]1CC[C@@H]1[C@@H]2CC[C@]2(C)[C@@H](O)CC[C@@H]12, which Activity is on record?
A: 10.9%

Q: How did the Activity turn out when CC(=O)O[C@H]1CC[C@H]2[C@@H]3CC[C@H]4C/C(=N/Sc5ccc([N+](=O)[O-])cc5)CC[C@]4(C)[C@H]3CC[C@]12C was run?
A: 7.5%

Q: How did the Activity turn out when CC(=O)[C@H]1CC[C@H]2[C@@H]3CC[C@H]4C/C(=N/Oc5ccc([N+](=O)[O-])cc5)CC[C@]4(C)[C@H]3CC[C@]12C was run?
A: 4%

Q: Which Activity does the source give for C[C@]12CC/C(=N\Oc3ccc(C#N)cc3)C[C@@H]1CC[C@@H]1[C@@H]2CC[C@]2(C)[C@@H](O)CC[C@@H]12 here?
A: 12.9%

Q: C[C@]12CC/C(=N\Oc3ccc([N+](=O)[O-])cc3[N+](=O)[O-])C[C@@H]1CC[C@@H]1[C@@H]2CC[C@]2(C)[C@@H](O)CC[C@@H]12 was tested. Which Activity did it give?
A: 8.2%

Q: How did the Activity turn out when C[C@]12CC/C(=N\Oc3ccc([N+](=O)[O-])cc3Cl)C[C@@H]1CC[C@@H]1[C@@H]2CC[C@]2(C)[C@@H](O)CC[C@@H]12 was run?
A: 5.8%

Q: With C[C@]12CC[C@H]3[C@@H](CCC4=C/C(=N/Oc5ccc([N+](=O)[O-])cc5)CC[C@@]43C)[C@@H]1CC[C@@H]2O as the molecule, how does the Activity read?
A: 93.8%

Q: For C[C@]12CC/C(=N\Oc3ccccc3)C[C@@H]1CC[C@@H]1[C@@H]2CC[C@]2(C)[C@@H](O)CC[C@@H]12, which Activity is on record?
A: 1.9%

Q: With C[C@]12CC[C@H]3[C@@H](CCC4=C/C(=N/Oc5ccccc5)CC[C@@H]43)[C@@H]1CC[C@@H]2O as the molecule, how does the Activity read?
A: 100%

Q: For C[C@]12CC[C@H]3[C@@H](CCC4=C/C(=N/Oc5ccccc5[N+](=O)[O-])CC[C@@H]43)[C@@H]1CC[C@@H]2O, which Activity is on record?
A: 11.9%

Q: For CC(=O)O[C@H]1CC[C@H]2[C@@H]3CC[C@H]4C/C(=N/Oc5ccc([N+](=O)[O-])cc5)C[C@H](C)[C@]4(C)[C@H]3CC[C@]12C, which Activity is on record?
A: 5.8%

Q: Which Activity does the source give for CC(=O)O[C@H]1CC[C@H]2[C@@H]3CC[C@H]4CC(=O)CC[C@]4(C)[C@H]3CC[C@]12C here?
A: 5%
